In ChEMBL document CHEMBL1156295, “In vitro and in vivo photocytotoxicity of boron dipyrromethene derivatives for photodynamic therapy” (J Med Chem, 2010) one finds IC50 data, which are given here for 14 molecules.

What is called IC50 is the concentration that gives 50% inhibition. Low readings indicate greater potency, high ones weaker potency.

Holding throughout (type): functional, cell-based
In assay [1] the test system is HL-60. The assay is described as follows: Phototoxicity against human HL60 cells irradiated with 4.1 J/cm^2 broad spectrum light treated 2 hrs before irradiation measured after 24 hrs by MTT assay. The following applies: HL-60, light or radiation study. Put shortly: (§1)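 HL60 at 15000 cells/well; HSC-2 and HK1 at 3000 cells/well, adhered overnight; phenol-red-free medium with 10% FBS. Compound tested at 0.001–100.0 μM from DMSO stock; controls 0.01% DMSO. After 2 h, irradiated with broad-spectrum light at 6.8 mW/cm2, or dark. After 24 h, MTT 4 h at 37 °C, formazan in DMSO, A570. Three determinations, mean ± SD.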
In general terms: Tetrazolium assays rely on reduction of a dye to a coloured formazan, in cell work by metabolically active cells.

The subject of assay [2] is HSC-2. The assay is described as follows: Cytotoxicity against human HSC2 cells after 24 hrs by MTT assay. The following applies: HSC-2, 24 h. The method, boiled down: as §1
Assay [3] can be described thus: Phototoxicity against human HK1 cells irradiated with 4.1 J/cm^2 broad spectrum light treated 2 hrs before irradiation measured after 24 hrs by MTT assay. The conditions noted are these: HK-1, light or radiation study. Put shortly:
as §1

Assay [4] can be described thus: Cytotoxicity against human HK1 cells after 24 hrs by MTT assay. The conditions noted are these: HK-1, 24 h. The method, boiled down: as §1
Assay [5] has as its system HSC-2. Briefly: Phototoxicity against human HSC2 cells irradiated with 4.1 J/cm^2 broad spectrum light treated 2 hrs before irradiation measured after 24 hrs by MTT assay. The conditions noted are these: HSC-2, light or radiation study. Put shortly: as §1
The test system of assay [6] is HL-60. Briefly: Cytotoxicity against human HL60 cells after 24 hrs by MTT assay. The following applies: HL-60, 24 h. The method, boiled down: as §1

Turning to `CCCCOC(=O)/C=C/C1=C(C)C2=Cc3c(C)cc(C)n3[B-](F)(F)[N+]2=C1C`, the IC50 is 0.49 µM in the assay on HL-60 [1]; more than 100 µM in the assay on HSC-2 [2]; 1.1 µM in assay [3]; 99.6 µM in assay [4]; 0.6 µM in the assay with HSC-2 [5]; more than 100 µM in the assay with HL-60 [6].
On to `COC(=O)/C=C/C1=C(C)C2=Cc3c(C)c(/C=C/C(=O)OC)c(C)n3[B-](F)(F)[N+]2=C1C`, for which the IC50 in the assay on HL-60 [1] is 5.2 µM; in the assay with HSC-2 [2], more than 100 µM; in assay [3], 8.5 µM; in assay [4], more than 100 µM; in the assay with HSC-2 [5], 11.1 µM; in the assay with HL-60 [6], more than 100 µM.
For `CC1=CC(C)=[N+]2C1=Cc1c(C)cc(C)n1[B-]2(F)F`, the IC50 was 4.4 µM in the assay with HL-60 [1]; more than 100 µM in the assay with HSC-2 [2]; 6.2 µM in assay [3]; 76.8 µM in assay [4]; 8.7 µM with HSC-2 [5]; more than 100 µM in the assay on HL-60 [6].
As to `CC1=C(S(=O)(=O)O)C(C)=[N+]2C1=C(c1ccc(I)cc1)c1c(C)c(S(=O)(=O)O)c(C)n1[B-]2(F)F`, the IC50 is 54.3 µM with HL-60 [1]; more than 100 µM in the assay on HSC-2 [2]; 59 µM in assay [3]; more than 100 µM in assay [4]; 59.4 µM with HSC-2 [5]; more than 100 µM with HL-60 [6].
Turning to `CC1=C(/C=C/S(=O)(=O)O)C(C)=[N+]2C1=Cc1c(C)cc(C)n1[B-]2(F)F`, the IC50 (in the assay with HL-60 [1]; in the assay on HSC-2 [2]; in assay [3]; in assay [4]; in the assay with HSC-2 [5]; in the assay with HL-60 [6]) was more than 100 µM in each case.
As to `COC(=O)C1=CCCCC1C1=C(C)C2=Cc3c(C)cc(C)n3[B-](F)(F)[N+]2=C1C` (configuration not stated), the IC50 in the assay with HL-60 [1] was 4.9 µM; in the assay on HSC-2 [2] it was more than 100 µM; in assay [3], 5 µM; in assay [4], more than 100 µM; in the assay on HSC-2 [5], 4.1 µM; in the assay on HL-60 [6], more than 100 µM.
For the molecule `CC1=C(/C=C/C(=O)O)C(C)=[N+]2C1=Cc1c(C)cc(C)n1[B-]2(F)F`, the IC50 (in the assay with HL-60 [1]; in the assay with HSC-2 [2]; in assay [3]; in assay [4]; in the assay on HSC-2 [5]; in the assay on HL-60 [6]) was more than 100 µM in each case.
For `COC(=O)/C=C/C1=C(C)C2=Cc3c(C)cc(C)n3[B-](F)(F)[N+]2=C1C`, the IC50 in the assay on HL-60 [1] is 4.8 µM; with HSC-2 [2] it was more than 100 µM; in assay [3] it was 5.3 µM; in assay [4], more than 100 µM; with HSC-2 [5], 5.4 µM; with HL-60 [6] it was more than 100 µM.
`CC1=C(I)C(C)=[N+]2C1=C(c1ccc(I)cc1)c1c(C)c(I)c(C)n1[B-]2(F)F`: the IC50 came out at 0.42 µM in the assay on HL-60 [1]; 10 µM in the assay on HSC-2 [2]; 0.69 µM in assay [3]; 95.5 µM in assay [4]; 0.5 µM in the assay on HSC-2 [5]; 10 µM in the assay with HL-60 [6].
`CC1=C(I)C(C)=[N+]2C1=Cc1c(C)c(I)c(C)n1[B-]2(F)F`: the IC50 with HL-60 [1] was 0.062 µM; in the assay with HSC-2 [2], more than 100 µM; in assay [3], 0.57 µM; in assay [4], more than 100 µM; with HSC-2 [5], 0.64 µM; in the assay on HL-60 [6], more than 100 µM.
As to `CC1=CC(C)=[N+]2C1=C(c1ccc(I)cc1)c1c(C)cc(C)n1[B-]2(F)F`, the IC50 is 2.7 µM in the assay on HL-60 [1]; more than 100 µM with HSC-2 [2]; 5.7 µM in assay [3]; more than 100 µM in assay [4]; 5.1 µM in the assay on HSC-2 [5]; more than 100 µM with HL-60 [6].
On to `CC1=C(C=O)C(C)=[N+]2C1=Cc1c(C)cc(C)n1[B-]2(F)F`, for which the IC50 (in the assay with HL-60 [1]; in the assay with HSC-2 [2]; in assay [3]; in assay [4]; in the assay on HSC-2 [5]; in the assay on HL-60 [6]) was more than 100 µM throughout.
On to `COC(=O)C1=CCCC1C1=C(C)C2=Cc3c(C)c(C4CCC=C4C(=O)OC)c(C)n3[B-](F)(F)[N+]2=C1C` (configuration not stated), for which the IC50 in the assay on HL-60 [1] is 3.8 µM; in assay [3] it was 4.8 µM; in assay [4], more than 100 µM; in the assay with HL-60 [6], more than 100 µM.
With `CCCCOC(=O)/C=C/C1=C(C)C2=Cc3c(C)c(/C=C/C(=O)OCCCC)c(C)n3[B-](F)(F)[N+]2=C1C`, the IC50 with HL-60 [1] was 57.7 µM; in the assay on HSC-2 [2], more than 100 µM; in assay [3], more than 100 µM; in assay [4] it was more than 100 µM; in the assay on HSC-2 [5], 37.7 µM; in the assay on HL-60 [6], more than 100 µM.
